High-throughput results (PubChem)
Most compounds without a hit are left out; they make up all but 0.58% or so of the library.
V1R ag counter – counter-screen for oxytocin receptor agonists: human V1a receptor agonists. P37288. CHO-V1R cells, Fluo-8 calcium fluorescence, agonist mode; 0% DMSO, 100% 3 nM vasopressin. 0.25% of 320,000 active. activation, % at 3 µM;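 active means activation above the mean activation of all tested compounds plus 3 SD, per screening run, cut at about 20% in these data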;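 further: signal is peak over basal fluorescence ratio across a 100 second FLIPR read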
TRPN1 ag – activates the zebrafish TRPN1 channel; HEK293 zebrafish TRPN1-YFP, Fluo-8 calcium fluorescence; 100% = response to 87 µM carbachol; activation, % at 3 µM; 0.18% of 220,000 active; AID 1424;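 active means activation above its plate's cutoff, the mean activation of test wells on that plate plus 3 SD, cut at about 19% in these data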;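 further: 0% = DMSO alone and 100% = 87 µM carbachol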
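System: zebrafish TRPN1-YFP in HEK293 cells / Dosing: 3 µM single point / Timing: dye loading 1 h at 37 °C, then 30 min room temperature / Signal: Fluo-8 calcium fluorescence, excitation 470-495 nm, emission 515-575 nm / Read-out basis: percent activation from peak over basal fluorescence ratio, control-normalized / Control set: high carbachol 87 µM, low DMSO alone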
OXTR potentiator – potentiators of human oxytocin receptor; P30559; CHO-OTR cells, Fluo-8 calcium fluorescence, potentiator mode; 0% = oxytocin EC15, 100% = EC100; activation, % at 3 µM; 0.061% of 320,000 active;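 active means activation above that plate's cutoff, the mean activation of tested compounds plus 3 SD, cut at about 6.6% in these data, passing the limit was not always enough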;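 further: 100% uses oxytocin at 75 nM as the full agonist control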
Target sequence (P30559 whole entry, looked up): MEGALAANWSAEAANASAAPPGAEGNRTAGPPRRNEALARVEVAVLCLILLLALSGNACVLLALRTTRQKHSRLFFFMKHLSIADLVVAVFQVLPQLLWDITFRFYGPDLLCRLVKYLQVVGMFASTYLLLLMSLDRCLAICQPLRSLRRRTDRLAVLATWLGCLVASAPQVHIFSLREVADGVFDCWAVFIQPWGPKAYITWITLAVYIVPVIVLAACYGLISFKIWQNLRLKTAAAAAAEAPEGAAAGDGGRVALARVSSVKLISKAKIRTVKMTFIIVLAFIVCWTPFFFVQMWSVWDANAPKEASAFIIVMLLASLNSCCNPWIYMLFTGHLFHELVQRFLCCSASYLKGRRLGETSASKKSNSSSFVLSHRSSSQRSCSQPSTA
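Assay system: CHO-OTR cells, human receptor / Also added: oxytocin at about EC15, sub-maximal agonist stimulus / Dosing: single dose, 3.0 µM nominal final compound concentration / Incubation: 6 min pre-incubation, 100 s read / Technique: Fluo-8 calcium dye fluorescence / Read-out: % activation vs EC15 and EC100 oxytocin / Benchmarks: EC15 oxytocin low, 75 nM oxytocin high / Replicates: singlicate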
OXTR ag – agonists of human oxytocin receptor; CHO-OTR cells, Fluo-8 calcium fluorescence; normalized: DMSO 0%, oxytocin 100%; activation, % at 3 µM; P30559; 0.32% of 320,000 active; AID 2435;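 active means activation above the mean of all tested compounds plus 3 SD, cutoff set per screening run, cut at about 20% in these data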;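 further: peak over basal fluorescence ratio from a 100 s FLIPR kinetic read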
TRPML3 agonist – agonists of human TRPML3 channel | HEK293 TRPML3-YFP, Fluo-8 calcium fluorescence; 100% = the carbachol control signal | 0.29% of 220,000 active | activation, % at 3 µM;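 active means activation above its plate's cutoff, the mean activation of the plate's test wells plus 3 SD, cut at about 12% in these data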;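 further: 0% = DMSO only wells and 100% = carbachol wells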
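Material: HEK293 cells stably carrying human TRPML3-YFP; compound dosing: single dose, 3 µM final nominal compound, 0.3% DMSO final; incubation: 1-h 37 °C dye load, 5-s basal, 120-s post-compound reads; technique: Fluo-8 intracellular calcium fluorescence, excitation 470-495 nm, emission 515-575 nm; read-out basis: percent activation from peak-to-basal fluorescence ratio, scaled between DMSO and carbachol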
* marks the source's active call; other numbers are inactive results; . = no result shown.

SMILES	V1R ag counter	TRPN1 ag	OXTR potentiator	OXTR ag	TRPML3 agonist
CCCCCCCCCCOC(=O)Cn1c(COc2ccccc2)[n+](C)c2ccccc21	53*	.	-14	27*	.
CCOC(=O)c1[nH]ncc1CN1CCN(Cc2ccccc2)C(CCO)C1 (stereo unspecified)	0	0	2	1	1
Cc1ccccc1-c1cc(C(=O)O)n(CC2CC(c3cccnc3)=NO2)n1 (stereo unspecified)	0	.	2	1	.
O=C(N/N=C/c1c(O)ccc2ccccc12)c1cccc(C(F)(F)F)c1	53*	35*	-14	46*	15*
c1ccc(CNc2nc(NCc3ccccc3)c3ccccc3n2)cc1	21*	16	-19	28*	7
O=C(/C=C/c1ccco1)OCC(=O)c1ccc(OC(F)F)cc1	1	.	-6	-2	.
CN(C)CCCNS(=O)(=O)c1ccc(N2CCC(c3ccc(Cl)cc3)=N2)cc1	5	-1	-20	20*	1
CCCC(=O)NC(=S)Nc1ccc(S(=O)(=O)Nc2ccc(OCC)cc2)cc1	13	10	-12	17	4
CCCC(C)C(=O)Nc1ncc(S(=O)(=O)c2ccc([N+](=O)[O-])cc2)s1 (stereo unspecified)	46*	.	-12	22*	.
COc1cc(/C=C/C(O)=C/C(=O)/C=C/c2ccc(O)cc2)ccc1O	21*	.	-11	22*	.
CC1CCCN(C(=O)COC(=O)c2cccc(NS(=O)(=O)c3ccccc3)c2)C1 (stereo unspecified)	2	.	-6	1	.
COc1cc(C(=O)OCC(=O)NC2CC2)ccc1OCCC(C)C	4	.	0	4	.
COc1ccc(CCN2CCC(Nc3nc4ccccc4n3Cc3ccc(F)cc3)CC2)cc1	37*	1	-11	45*	2
Cc1ccc(C(=O)NC(=S)NNC(=O)c2ccccc2[N+](=O)[O-])cc1	1	0	-7	2	0
CCOC(=O)NC(=O)/C(C#N)=C\Nc1sccc1C(=O)OC	53*	22*	-8	57*	18*
O=C(CN(Cc1ccccc1)S(=O)(=O)c1ccc(F)cc1)NCc1ccccn1	3	.	-4	2	.
N#C/C(=N\Nc1ccc(Cl)cc1)C(N)=S	13	25*	-18	17	16*
OCCCc1nc2n(n1)C(c1cccs1)C=C(c1ccccc1)N2 (stereo unspecified)	50*	0	-12	82*	0
COC(=O)C1=C(C)N(Cc2ccccc2)C(=NCC(C)C)N[C@H]1c1cccc(F)c1	23*	.	-11	31*	.
Cc1ccc(N2C(=O)c3ccc(C(=O)N4CCN(Cc5ccccc5)CC4)cc3C2=O)cc1	40*	9	-10	30*	3
COc1ccc(C(=O)NCC(=O)OCCOc2ccc(Cl)cc2)cc1OC	0	.	-6	-2	.
COc1ccc2noc3c2c1C(=O)c1ccccc1-3	221*	.	-9	169*	.
Cc1ccc(Nc2cc(C)nc3nc(C)nn23)cc1	-1	-1	12*	-2	0
COC(=O)C1=C(C(=O)OC)C2C(C)=CC(C)=CN2C(C(=O)OC)=C1C(=O)OC (stereo unspecified)	1	0	-7	1	1
CCOC(=O)Cc1cnc(NC(=O)CSc2nc(C(C)C)cc(=O)[nH]2)s1	0	.	-3	2	.
SMILES	V1R ag counter	TRPN1 ag	OXTR potentiator	OXTR ag	TRPML3 agonist
Cc1ccc(OCCCC(=O)ON=C(N)c2ccccc2C)cc1	0	.	-6	-1	.
O=C1/C(=C\c2ccc(O)cc2)SC(=S)N1/N=C/c1ccc(O)cc1	22*	21*	-10	24*	7
CC1(C)CC(NC(=O)c2cc(S(=O)(=O)N3CCOCC3)ccc2Cl)CC(C)(C)N1	1	.	-2	0	.
C=CCN1C(=O)/C(=C/C=C2/N(CC)c3ccc(S(=O)(=O)N(C)C)cc3N2CC)SC1=S	26*	11	-20	30*	4
CN(C)c1ccc(/C=C(\C#N)C(=O)c2ccccc2)cc1	53*	58*	-24	80*	38*
CCOc1ncccc1C(=O)OCCCC(=O)c1ccc(Br)cc1	-1	.	-6	-1	.
Cc1cccc(C)c1NC(=O)COC(=O)c1ccc2c(c1)OCO2	0	1	-9	0	1
N#Cc1c(NC(=S)NC(=O)c2ccccc2)sc2c1CCN(CCc1ccccc1)C2	57*	24*	-15	28*	14*
O=C(NNC(=S)NC(=O)c1ccccc1)c1ccc([N+](=O)[O-])cc1	33*	.	-22	34*	.
CCc1ccc(-c2nc(CN3CCC(C(=O)N4CCN(c5ccccn5)CC4)CC3)c(C)o2)cc1	14	0	-11	17	1
O=C(NN1CCOCC1)c1ccc(F)cc1	0	.	6	0	.
N#C/C(=N\Nc1cccc(C(F)(F)F)c1)C(=O)c1ccsc1	13	24*	-12	12	14*
COc1ccc(OC)c(NC(=O)C(=O)NNC(=O)C23CC4CC(CC(C4)C2)C3)c1	13	43*	-15	5	27*
O=C(O)c1ccccc1-c1c2cc(I)c(=O)c(I)c-2oc2c(I)c(O)c(I)cc12	205*	.	-12	232*	.
Cc1ccc(C(=O)OCC(=O)NC(C)C2CC3CCC2C3)cc1N (stereo unspecified)	2	.	-3	0	.
CCN(CC)CCn1c(=S)[nH]c2cc(C(=O)NCc3ccccc3Cl)ccc2c1=O	0	.	-10	0	.
O=C(O)CCC(=O)Nc1nnc(C(F)(F)F)s1	0	1	-5	0	1
COc1ccc(NS(=O)(=O)c2cccc(C(=O)N/N=C/c3cn(-c4ccccc4)nc3-c3ccccc3)c2)cc1	-1	0	-1	-1	0
O=C(Cn1nnc(-c2ccccc2NC(=O)c2ccccc2F)n1)NC1CCCC1	49*	1	1	47*	0
Cc1ccc(CNC(=O)CSc2nnc(CNC(=O)c3ccccc3)o2)cc1	0	.	-2	-1	.
O=C(NCC(=O)N1CCN(c2ccccc2)CC1)c1ccco1	0	.	-6	0	.
O=C(CCC(=O)OCc1ccc([N+](=O)[O-])cc1Cl)Nc1ccccc1	0	.	-9	-1	.
O=C(CSc1n[nH]c(-c2ccco2)n1)Nc1ccccc1	-2	.	0	1	.
Cc1cccc(CCNC(=O)CCc2nnc(CCc3ccccc3)o2)n1	1	0	-17	-1	0
Cc1cc(C)nc(NS(=O)(=O)c2ccc(NC(=O)C3(c4ccc([N+](=O)[O-])cc4)CCCC3)cc2)n1	22*	16	-7	22*	7
